Data as given in ChEMBL document CHEMBL1126183, “Synthesis and biological studies of unsaturated acyclonucleoside analogues of S-adenosyl-L-homocysteine hydrolase inhibitors” (J Med Chem, 1992).

Assays:
Mus musculus [1] = experiment: Mean biodistribution and elimination data in thyroid was reported 1 hr after administering compound intravenously in tumor-bearing female BALB-C mice.; format: ADME, organism-based, Thyroid gland; details: in vivo, iv
In short: (§1)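 Female Balb-C mice bearing Line-1 spontaneous lung carcinoma were used 1 week after inoculation of 10⁶ cells. The iodine-125-labeled compound was given in normal saline, filter-sterilized, by lateral tail vein injection under ether anesthesia. At set times the mice were killed and the organs excised, rinsed, blotted and weighed. Activity was gamma-counted and reported as percent injected dose/gram tissue; thyroid was reported as percent injected dose/tissue.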

Mus musculus [2] = experiment: Mean biodistribution and elimination data in thyroid was reported 24 hr after administering compound intravenously in tumor-bearing female BALB-C mice.; format: ADME, organism-based, Thyroid gland; details: in vivo, iv; in short: as §1
Mus musculus [3] = experiment: Mean biodistribution and elimination data in thyroid was reported 4 hr after administering compound intravenously in tumor-bearing female BALB-C mice.; format: ADME, organism-based, Thyroid gland; details: in vivo, iv; in short: as §1
Mus musculus [4] = experiment: Mean biodistribution and elimination data in urine was reported 24 h after administering compound intravenously in tumor-bearing female BALB-C mice.; format: ADME, organism-based; details: in vivo, iv
In short: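 Tumor-bearing female Balb-C mice (Line-1 lung carcinoma) received the ¹²⁵I-labeled compound in normal saline by tail vein injection under ether anesthesia. Urine radioactivity was gamma-counted and expressed as percent injected dose per total sample. Urine was also analyzed by TLC (solvent E) using UV and radioscanning.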

Mus musculus [5] = experiment: Mean biodistribution and elimination data in blood was reported 1 h after administering compound intravenously in tumor-bearing female BALB-C mice.; format: ADME, organism-based; details: in vivo, iv; in short: as §1
Mus musculus [6] = experiment: Mean biodistribution and elimination data in blood was reported 24 hr after administering compound intravenously in tumor-bearing female BALB-C mice.; format: ADME, organism-based; details: in vivo, iv; in short: as §1
Mus musculus [7] = experiment: Mean biodistribution and elimination data in blood was reported 4 hr after administering compound intravenously in tumor-bearing female BALB-C mice.; format: ADME, organism-based; details: in vivo, iv; in short: as §1
Mus musculus [8] = experiment: Mean biodistribution and elimination data in kidney was reported 1 hr after administering compound intravenously in tumor-bearing female BALB-C mice.; format: ADME, organism-based; details: in vivo, iv; in short: as §1
Mus musculus [9] = experiment: Mean biodistribution and elimination data in kidney was reported 24 hr after administering compound intravenously in tumor-bearing female BALB-C mice.; format: ADME, organism-based; details: in vivo, iv; in short: as §1
Mus musculus [10] = experiment: Mean biodistribution and elimination data in kidney was reported 4 hr after administering compound intravenously in tumor-bearing female BALB-C mice.; format: ADME, organism-based; details: in vivo, iv; in short: as §1
Mus musculus [11] = experiment: Mean biodistribution and elimination data in liver was reported 1 hr after administering compound intravenously in tumor-bearing female BALB-C mice.; format: ADME, organism-based; details: in vivo, iv; in short: as §1
Mus musculus [12] = experiment: Mean biodistribution and elimination data in liver was reported 24 h after administering compound intravenously in tumor-bearing female BALB-C mice.; format: ADME, organism-based; details: in vivo, iv; in short: as §1
Mus musculus [13] = experiment: Mean biodistribution and elimination data in liver was reported 4 hr after administering compound intravenously in tumor-bearing female BALB-C mice.; format: ADME, organism-based; details: in vivo, iv; in short: as §1
Mus musculus [14] = experiment: Mean biodistribution and elimination data in lung was reported 1 hr after administering compound intravenously in tumor-bearing female BALB-C mice.; format: ADME, organism-based; details: in vivo, iv; in short: as §1
Mus musculus [15] = experiment: Mean biodistribution and elimination data in lung was reported 24 hr after administering compound intravenously in tumor-bearing female BALB-C mice.; format: ADME, organism-based; details: in vivo, iv; in short: as §1
Mus musculus [16] = experiment: Mean biodistribution and elimination data in lung was reported 4 hr after administering compound intravenously in tumor-bearing female BALB-C mice.; format: ADME, organism-based; details: in vivo, iv; in short: as §1
Mus musculus [17] = experiment: Mean biodistribution and elimination data in tumoe was reported 24 h after administering compound intravenously in tumor-bearing female BALB-C mice.; format: ADME, organism-based; details: in vivo, iv; in short: as §1
Mus musculus [18] = experiment: Mean biodistribution and elimination data in tumor was reported 1 hr after administering compound intravenously in tumor-bearing female BALB-C mice.; format: ADME, organism-based; details: in vivo, iv; in short: as §1
Mus musculus [19] = experiment: Mean biodistribution and elimination data in tumor was reported 4 hr after administering compound intravenously in tumor-bearing female BALB-C mice.; format: ADME, organism-based; details: in vivo, iv; in short: as §1
CCRF-CEM [20] = experiment: In vitro inhibition leukemia CCRF-CEM cell line; format: functional, Homo sapiens
In short: (§2)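 NCI 60-cell-line human tumor screen. Cells were grown 24 h after plating, then exposed 48 h to compound at 10⁻⁴, 10⁻⁵, 10⁻⁶, 10⁻⁷ and 10⁻⁸ M. Growth effect (percent inhibition or kill) was read spectrophotometrically by sulforhodamine B protein staining.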

CCRF-CEM [21] = experiment: In vitro inhibition leukemia CCRF-CEM cell line growth; format: functional, Homo sapiens; in short: as §2
HOP-18 [22] = experiment: In vitro inhibition lung HOP-18 cell line; format: functional, Homo sapiens; in short: as §2
SNB-75 [23] = experiment: In vitro inhibition CNS SNB-75 cell line; format: functional, Homo sapiens; in short: as §2
SNB-75 [24] = experiment: In vitro inhibition CNS SNB-75 cell line growth; format: functional, Homo sapiens; in short: as §2
HOP-18 [25] = experiment: In vitro inhibition lung HOP-18 cell line growth; format: functional, Homo sapiens; in short: as §2
LXFL 529 [26] = experiment: In vitro inhibition lung LXFL529 cell line; format: functional, Homo sapiens; in short: as §2
LXFL 529 [27] = experiment: In vitro inhibition lung LXFL529 cell line growth; format: functional, Homo sapiens; in short: as §2
NCI-H522 [28] = experiment: In vitro inhibition lung […] cell line; format: functional, Homo sapiens; in short: as §2
NCI-H522 [29] = experiment: In vitro inhibition lung […] cell line growth; format: functional, Homo sapiens; in short: as §2
UO-31 [30] = experiment: In vitro inhibition renal UO-31 cell line; format: functional, Homo sapiens; in short: as §2
UO-31 [31] = experiment: In vitro inhibition renal UO-31 cell line growth.; format: functional, Homo sapiens; in short: as §2
DMS-114 = experiment: In vitro inhibition of lung DMS 114 cell line; format: functional, Homo sapiens; in short: as §2
K562 [32] = experiment: In vitro inhibition of leukemia K-562 cell line.; format: functional, Homo sapiens; in short: as §2
K562 [33] = experiment: In vitro inhibition of leukemia K-562 cell line; format: functional, Homo sapiens; in short: as §2
MOLT-4 = experiment: In vitro inhibition of Leukemia Molt-4 cell line; format: functional, Homo sapiens; in short: as §2
SR = experiment: In vitro inhibition of leukemia SR cell line; format: functional, Homo sapiens; in short: as §2
LOX IMVI = experiment: In vitro inhibition of melanoma […] cell line; format: functional, Homo sapiens; in short: as §2

Nc1ncnc2c1ncn2COC/C=C/I
ID/thyroid (Mus musculus [1]): 1.29%
ID/thyroid (Mus musculus [2]): 3.49%
ID/thyroid (Mus musculus [3]): 3.61%
ID/animal (Mus musculus [4]): 94.36%
ID/g (Mus musculus [5]): 3.15%
ID/g (Mus musculus [6]): 0.34%
ID/g (Mus musculus [7]): 1.33%
ID/g (Mus musculus [8]): 3.68%
ID/g (Mus musculus [9]): 0.2%
ID/g (Mus musculus [10]): 1%
ID/g (Mus musculus [11]): 3.4%
ID/g (Mus musculus [12]): 0.33%
ID/g (Mus musculus [13]): 1.34%
ID/g (Mus musculus [14]): 3.41%
ID/g (Mus musculus [15]): 0.35%
ID/g (Mus musculus [16]): 1.3%
ID/g (Mus musculus [17]): 0.06%
ID/g (Mus musculus [18]): 1.5%
ID/g (Mus musculus [19]): 0.6%
Cell growth (CCRF-CEM [20]): 47.4%
Inhibition (CCRF-CEM [21]): 52.6%
Cell growth (HOP-18 [22]): 21.2%
Cell growth (SNB-75 [23]): 25.2%
Inhibition (SNB-75 [24]): 74.8%
Inhibition (HOP-18 [25]): 78.8%

C#CCOCn1cnc2c(Sc3c([N+](=O)[O-])ncn3C)ncnc21
Cell growth (CCRF-CEM [20]): 50%
Inhibition (CCRF-CEM [21]): 50%
Cell growth (LXFL 529 [26]): 37%
Inhibition (LXFL 529 [27]): 63%
Cell growth (NCI-H522 [28]): 32%
Inhibition (NCI-H522 [29]): 68%
Cell growth (SNB-75 [23]): -14%
Cell growth (UO-31 [30]): 48%
Inhibition (UO-31 [31]): 52%

C#CCOCn1cnc2c(S)ncnc21
Cell growth (SNB-75 [23]): 0%
Inhibition (SNB-75 [24]): 100%

C#CCOCn1cnc2c(Cl)ncnc21
Cell growth (DMS-114): 21%
Inhibition (DMS-114): 79%
Cell growth (K562 [32]): 34.8%
Inhibition (K562 [33]): 65.2%
Cell growth (MOLT-4): 40.7%
Inhibition (MOLT-4): 59.3%
Cell growth (SR): 38.4%
Inhibition (SR): 61.6%
Cell growth (LOX IMVI): 33.5%
Inhibition (LOX IMVI): 66.5%
